Measurements taken from ChEMBL document CHEMBL3124806, “Imidazopyridine-fused [1,3]-diazepinones: synthesis and antiproliferative activity” (Eur J Med Chem, 2014).

Columns and labels:
Format in all cases: functional
BT-549 = assay: Cytotoxicity against human BT549 cells assessed as cell growth at 10 uM after 48 hrs by SRB assay relative to untreated control; details: BT-549, 48 h, read-out: Activity
How it was run: (§1)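 NCI-60 panel screen at a single concentration of 10 μM with 48 h incubation. Cell density measured by sulforhodamine B protein-binding dye and read spectrophotometrically. Growth expressed as percent of untreated control cells.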

[1] = Cytotoxicity against human Hs578T cells assessed as cell growth at 10 uM after 48 hrs by SRB assay relative to untreated control; details: Hs-578T, read-out: Activity; how it was run: as §1
MDA-MB-231 = assay: Cytotoxicity against human MDA-MB-231 cells assessed as cell growth at 10 uM after 48 hrs by SRB assay relative to untreated control; details: MDA-MB-231, 48 h, read-out: Activity
How it was run: (§2)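 NCI-60 one-dose screen: each agent added at 10 µM, cultures incubated 48 h. Endpoint by sulforhodamine B protein-binding dye read spectrophotometrically; growth expressed as percent of untreated control cells.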

PC-3 = assay: Cytotoxicity against human PC3 cells assessed as cell growth at 10 uM after 48 hrs by SRB assay relative to untreated control; details: PC-3, 48 h, read-out: Activity; how it was run: as §2
RXF 393 = assay: Cytotoxicity against human RXF393 cells assessed as cell growth at 10 uM after 48 hrs by SRB assay relative to untreated control; details: RXF 393, 48 h, read-out: Activity; how it was run: as §2
CAKI-1 = assay: Cytotoxicity against human Caki1 cells assessed as cell growth at 10 uM after 48 hrs by SRB assay relative to untreated control; details: CAKI-1, 48 h, read-out: Activity; how it was run: as §1
SK-OV-3 = assay: Cytotoxicity against human SKOV3 cells assessed as cell growth at 10 uM after 48 hrs by SRB assay relative to untreated control; details: SK-OV-3, 48 h, read-out: Activity
How it was run: (§3)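 NCI-60 single-dose screen. Compounds were added to the cultures at 10 μM and incubated for 48 h. The end point was sulforhodamine B protein staining read spectrophotometrically. Growth is reported as percent of untreated control cells.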

[2] = Cytotoxicity against human NCI-ADR-RES cells assessed as cell growth at 10 uM after 48 hrs by SRB assay relative to untreated control; details: read-out: Activity; how it was run: as §2
OVCAR-8 = assay: Cytotoxicity against human OVCAR8 cells assessed as cell growth at 10 uM after 48 hrs by SRB assay relative to untreated control; details: OVCAR-8, 48 h, read-out: Activity; how it was run: as §2
[3] = Cytotoxicity against human OVCAR5 cells assessed as cell growth at 10 uM after 48 hrs by SRB assay relative to untreated control; details: OVCAR-5, 48 h, read-out: Activity; how it was run: as §2
[4] = Cytotoxicity against human OVCAR4 cells assessed as cell growth at 10 uM after 48 hrs by SRB assay relative to untreated control; details: OVCAR-4, 48 h, read-out: Activity; how it was run: as §2
IGROV-1 = assay: Cytotoxicity against human IGROV1 cells assessed as cell growth at 10 uM after 48 hrs by SRB assay relative to untreated control; details: IGROV-1, 48 h, read-out: Activity; how it was run: as §1
UACC-62 = assay: Cytotoxicity against human UACC62 cells assessed as cell growth at 10 uM after 48 hrs by SRB assay relative to untreated control; details: UACC-62, 48 h, read-out: Activity; how it was run: as §3
SK-MEL-5 = assay: Cytotoxicity against human SK-MEL-5 cells assessed as cell growth at 10 uM after 48 hrs by SRB assay relative to untreated control; details: SK-MEL-5, 48 h, read-out: Activity; how it was run: as §3
MDA-MB-435 = assay: Cytotoxicity against human MDA-MB-435 cells assessed as cell growth at 10 uM after 48 hrs by SRB assay relative to untreated control; details: MDA-MB-435, 48 h, read-out: Activity; how it was run: as §2
Malme-3M = assay: Cytotoxicity against human MALME-3M cells assessed as cell growth at 10 uM after 48 hrs by SRB assay relative to untreated control; details: read-out: Activity; how it was run: as §1
LOX IMVI = assay: Cytotoxicity against human LOXIMVI cells assessed as cell growth at 10 uM after 48 hrs by SRB assay relative to untreated control; details: read-out: Activity; how it was run: as §1
U-251 = assay: Cytotoxicity against human U251 cells assessed as cell growth at 10 uM after 48 hrs by SRB assay relative to untreated control; details: U-251, 48 h, read-out: Activity; how it was run: as §3
SNB-75 = assay: Cytotoxicity against human SNB75 cells assessed as cell growth at 10 uM after 48 hrs by SRB assay relative to untreated control; details: SNB-75, 48 h, read-out: Activity; how it was run: as §3
SF-539 = assay: Cytotoxicity against human SF539 cells assessed as cell growth at 10 uM after 48 hrs by SRB assay relative to untreated control; details: SF-539, 48 h, read-out: Activity; how it was run: as §2
SF-295 = assay: Cytotoxicity against human SF295 cells assessed as cell growth at 10 uM after 48 hrs by SRB assay relative to untreated control; details: SF-295, 48 h, read-out: Activity; how it was run: as §2
SW-620 = assay: Cytotoxicity against human SW620 cells assessed as cell growth at 10 uM after 48 hrs by SRB assay relative to untreated control; details: SW-620, 48 h, read-out: Activity; how it was run: as §3
HT-29 = assay: Cytotoxicity against human HT-29 cells assessed as cell growth at 10 uM after 48 hrs by SRB assay relative to untreated control; details: HT-29, 48 h, read-out: Activity; how it was run: as §1
NCI-H522 = assay: Cytotoxicity against human NCI-H522 cells assessed as cell growth at 10 uM after 48 hrs by SRB assay relative to untreated control; details: NCI-H522, 48 h, read-out: Activity; how it was run: as §2
NCI-H322M = assay: Cytotoxicity against human NCI-H322M cells assessed as cell growth at 10 uM after 48 hrs by SRB assay relative to untreated control; details: read-out: Activity; how it was run: as §2
NCI-H23 = assay: Cytotoxicity against human NCI-H23 cells assessed as cell growth at 10 uM after 48 hrs by SRB assay relative to untreated control; details: NCI-H23, 48 h, read-out: Activity; how it was run: as §2
NCI-H226 = assay: Cytotoxicity against human NCI-H226 cells assessed as cell growth at 10 uM after 48 hrs by SRB assay relative to untreated control; details: NCI-H226, 48 h, read-out: Activity; how it was run: as §2
HOP-92 = assay: Cytotoxicity against human HOP92 cells assessed as cell growth at 10 uM after 48 hrs by SRB assay relative to untreated control; details: HOP-92, 48 h, read-out: Activity; how it was run: as §1
HOP-62 = assay: Cytotoxicity against human HOP62 cells assessed as cell growth at 10 uM after 48 hrs by SRB assay relative to untreated control; details: HOP-62, 48 h, read-out: Activity; how it was run: as §1
RPMI-8226 = assay: Cytotoxicity against human RPMI8226 cells assessed as cell growth at 10 uM after 48 hrs by SRB assay relative to untreated control; details: RPMI-8226, 48 h, read-out: Activity; how it was run: as §2
CCRF-CEM = assay: Cytotoxicity against human CCRF-CEM cells assessed as cell growth at 10 uM after 48 hrs by SRB assay relative to untreated control; details: read-out: Activity; how it was run: as §1

## O=C1c2c(nc3ccccn23)NC(=O)N2CCC[C@@H]12
BT-549
  growth at 10 µM: 82.8%
[1]
  growth at 10 µM: 94.6%
MDA-MB-231
  growth at 10 µM: 118%
PC-3
  growth at 10 µM: 93.8%
RXF 393
  growth at 10 µM: 104%
CAKI-1
  growth at 10 µM: 97.9%
SK-OV-3
  growth at 10 µM: 99.7%
[2]
  growth at 10 µM: 100%
OVCAR-8
  growth at 10 µM: 94.2%
[3]
  growth at 10 µM: 101%
[4]
  growth at 10 µM: 104%
IGROV-1
  growth at 10 µM: 109%
UACC-62
  growth at 10 µM: 104%
SK-MEL-5
  growth at 10 µM: 99.5%
MDA-MB-435
  growth at 10 µM: 94.9%
Malme-3M
  growth at 10 µM: 93.1%
LOX IMVI
  growth at 10 µM: 92.8%
U-251
  growth at 10 µM: 95.8%
SNB-75
  growth at 10 µM: 96.5%
SF-539
  growth at 10 µM: 91.7%
SF-295
  growth at 10 µM: 100%
SW-620
  growth at 10 µM: 106%
HT-29
  growth at 10 µM: 106%
NCI-H522
  growth at 10 µM: 106%
NCI-H322M
  growth at 10 µM: 106%
NCI-H23
  growth at 10 µM: 98.5%
NCI-H226
  growth at 10 µM: 100%
HOP-92
  growth at 10 µM: 86.2%
HOP-62
  growth at 10 µM: 97.1%
RPMI-8226
  growth at 10 µM: 103%
CCRF-CEM
  growth at 10 µM: 102%

## O=C1c2c(nc3ccccn23)N=C(c2ccccc2)N2CCC[C@@H]12
BT-549
  growth at 10 µM: 99.1%
[1]
  growth at 10 µM: 96.7%
MDA-MB-231
  growth at 10 µM: 94.6%
PC-3
  growth at 10 µM: 92.6%
RXF 393
  growth at 10 µM: 98.5%
CAKI-1
  growth at 10 µM: 95.4%
SK-OV-3
  growth at 10 µM: 103%
[2]
  growth at 10 µM: 97.7%
OVCAR-8
  growth at 10 µM: 98.7%
[3]
  growth at 10 µM: 94.2%
[4]
  growth at 10 µM: 95.2%
IGROV-1
  growth at 10 µM: 114%
UACC-62
  growth at 10 µM: 107%
SK-MEL-5
  growth at 10 µM: 94.7%
MDA-MB-435
  growth at 10 µM: 101%
Malme-3M
  growth at 10 µM: 102%
LOX IMVI
  growth at 10 µM: 90.1%
U-251
  growth at 10 µM: 96.2%
SNB-75
  growth at 10 µM: 88.3%
SF-539
  growth at 10 µM: 89.8%
SF-295
  growth at 10 µM: 103%
SW-620
  growth at 10 µM: 102%
HT-29
  growth at 10 µM: 114%
NCI-H522
  growth at 10 µM: 127%
NCI-H322M
  growth at 10 µM: 106%
NCI-H23
  growth at 10 µM: 97.8%
NCI-H226
  growth at 10 µM: 94.9%
HOP-92
  growth at 10 µM: 82.7%
HOP-62
  growth at 10 µM: 99.9%
RPMI-8226
  growth at 10 µM: 96.5%
CCRF-CEM
  growth at 10 µM: 104%

## C[C@H]1NC(c2ccc(Br)cc2)=Nc2nc3ccccn3c2C1=O
BT-549
  growth at 10 µM: 75.5%
[1]
  growth at 10 µM: 86.5%
MDA-MB-231
  growth at 10 µM: 74%
PC-3
  growth at 10 µM: 83.8%
RXF 393
  growth at 10 µM: 94.8%
CAKI-1
  growth at 10 µM: 93.2%
SK-OV-3
  growth at 10 µM: 97.8%
[2]
  growth at 10 µM: 95.7%
OVCAR-8
  growth at 10 µM: 94.5%
[3]
  growth at 10 µM: 98.2%
[4]
  growth at 10 µM: 111%
IGROV-1
  growth at 10 µM: 81.1%
UACC-62
  growth at 10 µM: 84%
SK-MEL-5
  growth at 10 µM: 94.2%
MDA-MB-435
  growth at 10 µM: 95.4%
Malme-3M
  growth at 10 µM: 101%
LOX IMVI
  growth at 10 µM: 92.3%
U-251
  growth at 10 µM: 101%
SNB-75
  growth at 10 µM: 89.3%
SF-539
  growth at 10 µM: 95.5%
SF-295
  growth at 10 µM: 96.9%
SW-620
  growth at 10 µM: 97%
HT-29
  growth at 10 µM: 104%
NCI-H522
  growth at 10 µM: 79.2%
NCI-H322M
  growth at 10 µM: 86.1%
NCI-H23
  growth at 10 µM: 90.7%
NCI-H226
  growth at 10 µM: 85.7%
HOP-92
  growth at 10 µM: 66.6%
HOP-62
  growth at 10 µM: 69.8%
RPMI-8226
  growth at 10 µM: 91%
CCRF-CEM
  growth at 10 µM: 96.9%
